Data set [1] has as its target Proto-oncogene tyrosine-protein kinase receptor Ret (Homo sapiens) (UniProt P07949). The data set can be described thus: Inhibition of recombinant human N-terminal GST-tagged RET (658 to end residues) expressed in baculovirus infected Sf21 insect cells at 1000 nM using poly (Glu, Tyr)4:1 as substrate measured after 1 hr by ELISA relative to control. Put shortly: (§1)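 Recombinant kinase was incubated with compound in reaction buffer containing 5 μM ATP, in wells precoated with poly(Glu,Tyr) 4:1, for 1 h at 37 °C. Phosphorylation was detected by ELISA.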
On the technique in general: In an ELISA, binding on a coated surface is turned into a signal by an enzyme label.

The target of data set [2] is Fibroblast growth factor receptor 1 (Homo sapiens, UniProt P11362). The experiment in a line: Inhibition of recombinant human N-terminal GST-tagged FGFR1 (456 to 765 residues) expressed in baculovirus infected Sf21 insect cells at 1000 nM using poly (Glu, Tyr)4:1 as substrate measured after 1 hr by ELISA relative to control. An outline of the steps:
as §1

Data set [3] has as its target Vascular endothelial growth factor receptor 3 (Homo sapiens) (UniProt P35916). The data set can be described thus: Inhibition of recombinant VEGFR3 (unknown origin) at 100 nM using poly (Glu, Tyr)4:1 as substrate measured after 1 hr by ELISA relative to control. An outline of the steps:
as §1

Another data set addresses c-KIT (Homo sapiens, UniProt P10721). The experiment in a line: Inhibition of recombinant human N-terminal GST-tagged c-KIT (544 to end residues) expressed in baculovirus infected Sf21 insect cells at 100 nM using poly (Glu, Tyr)4:1 as substrate measured after 1 hr by ELISA relative to control. The following applies: probe poly (Glu, Tyr)4:1. An outline of the steps:
as §1

Data set [4] addresses Ephrin type-A receptor 2 (Homo sapiens) (UniProt P29317). The experiment in a line: Inhibition of recombinant human N-terminal His6-tagged EphA2 (596 to 900 residues) expressed in baculovirus infected Sf21 insect cells at 100 nM using poly (Glu, Tyr)4:1 as substrate measured after 1 hr by ELISA relative to control. Put shortly: as §1
The nature of data set [5]: MRT (infinity) in Sprague-Dawley rat at 2 mg/kg, iv administered […] by LC-MS/MS analysis. The class given is ADME, organism-based. The following applies: in vivo. An outline of the steps:
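Male SD rats (200 ± 20 g), fasted 12 h, n = 3; single intravenous dose of 2 mg/kg in DMSO/EtOH/PEG300/saline (5/5/40/50). Femoral vein blood at 15–1440 min; plasma precipitated with methanol containing internal standard, assayed by LC–MS/MS; noncompartmental analysis (MRT = AUMC/AUC, Vss = CL × MRT).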

SMILES strings stand for the structures.

Ephrin type-A receptor 2 (Homo sapiens), sequence (P29317 whole entry, the tested form may be a part): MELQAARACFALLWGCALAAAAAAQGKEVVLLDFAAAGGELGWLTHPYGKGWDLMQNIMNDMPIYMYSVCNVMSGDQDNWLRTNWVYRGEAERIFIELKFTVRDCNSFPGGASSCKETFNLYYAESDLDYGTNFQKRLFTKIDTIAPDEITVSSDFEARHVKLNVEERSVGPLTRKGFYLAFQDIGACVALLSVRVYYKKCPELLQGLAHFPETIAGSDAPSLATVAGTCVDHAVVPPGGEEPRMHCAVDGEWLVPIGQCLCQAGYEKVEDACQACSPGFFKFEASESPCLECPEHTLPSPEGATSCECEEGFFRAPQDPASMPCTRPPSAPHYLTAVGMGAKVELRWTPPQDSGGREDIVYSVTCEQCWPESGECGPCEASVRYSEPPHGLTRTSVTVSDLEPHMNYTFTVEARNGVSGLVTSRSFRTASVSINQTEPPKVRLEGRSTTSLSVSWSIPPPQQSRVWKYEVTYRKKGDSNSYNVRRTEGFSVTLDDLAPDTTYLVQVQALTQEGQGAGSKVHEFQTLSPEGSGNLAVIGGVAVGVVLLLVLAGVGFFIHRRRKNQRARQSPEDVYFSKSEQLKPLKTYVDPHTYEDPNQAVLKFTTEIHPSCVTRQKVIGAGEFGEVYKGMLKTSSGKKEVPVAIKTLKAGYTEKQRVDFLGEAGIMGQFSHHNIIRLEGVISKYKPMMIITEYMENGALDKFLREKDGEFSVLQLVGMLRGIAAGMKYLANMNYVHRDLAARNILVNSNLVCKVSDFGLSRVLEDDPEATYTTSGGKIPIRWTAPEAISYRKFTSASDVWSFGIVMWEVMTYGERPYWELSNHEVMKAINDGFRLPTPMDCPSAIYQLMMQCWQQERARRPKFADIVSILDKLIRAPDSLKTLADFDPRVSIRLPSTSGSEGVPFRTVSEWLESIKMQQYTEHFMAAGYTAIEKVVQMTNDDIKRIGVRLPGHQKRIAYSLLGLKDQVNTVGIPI
Vascular endothelial growth factor receptor 3 (Homo sapiens), sequence (P35916 whole entry): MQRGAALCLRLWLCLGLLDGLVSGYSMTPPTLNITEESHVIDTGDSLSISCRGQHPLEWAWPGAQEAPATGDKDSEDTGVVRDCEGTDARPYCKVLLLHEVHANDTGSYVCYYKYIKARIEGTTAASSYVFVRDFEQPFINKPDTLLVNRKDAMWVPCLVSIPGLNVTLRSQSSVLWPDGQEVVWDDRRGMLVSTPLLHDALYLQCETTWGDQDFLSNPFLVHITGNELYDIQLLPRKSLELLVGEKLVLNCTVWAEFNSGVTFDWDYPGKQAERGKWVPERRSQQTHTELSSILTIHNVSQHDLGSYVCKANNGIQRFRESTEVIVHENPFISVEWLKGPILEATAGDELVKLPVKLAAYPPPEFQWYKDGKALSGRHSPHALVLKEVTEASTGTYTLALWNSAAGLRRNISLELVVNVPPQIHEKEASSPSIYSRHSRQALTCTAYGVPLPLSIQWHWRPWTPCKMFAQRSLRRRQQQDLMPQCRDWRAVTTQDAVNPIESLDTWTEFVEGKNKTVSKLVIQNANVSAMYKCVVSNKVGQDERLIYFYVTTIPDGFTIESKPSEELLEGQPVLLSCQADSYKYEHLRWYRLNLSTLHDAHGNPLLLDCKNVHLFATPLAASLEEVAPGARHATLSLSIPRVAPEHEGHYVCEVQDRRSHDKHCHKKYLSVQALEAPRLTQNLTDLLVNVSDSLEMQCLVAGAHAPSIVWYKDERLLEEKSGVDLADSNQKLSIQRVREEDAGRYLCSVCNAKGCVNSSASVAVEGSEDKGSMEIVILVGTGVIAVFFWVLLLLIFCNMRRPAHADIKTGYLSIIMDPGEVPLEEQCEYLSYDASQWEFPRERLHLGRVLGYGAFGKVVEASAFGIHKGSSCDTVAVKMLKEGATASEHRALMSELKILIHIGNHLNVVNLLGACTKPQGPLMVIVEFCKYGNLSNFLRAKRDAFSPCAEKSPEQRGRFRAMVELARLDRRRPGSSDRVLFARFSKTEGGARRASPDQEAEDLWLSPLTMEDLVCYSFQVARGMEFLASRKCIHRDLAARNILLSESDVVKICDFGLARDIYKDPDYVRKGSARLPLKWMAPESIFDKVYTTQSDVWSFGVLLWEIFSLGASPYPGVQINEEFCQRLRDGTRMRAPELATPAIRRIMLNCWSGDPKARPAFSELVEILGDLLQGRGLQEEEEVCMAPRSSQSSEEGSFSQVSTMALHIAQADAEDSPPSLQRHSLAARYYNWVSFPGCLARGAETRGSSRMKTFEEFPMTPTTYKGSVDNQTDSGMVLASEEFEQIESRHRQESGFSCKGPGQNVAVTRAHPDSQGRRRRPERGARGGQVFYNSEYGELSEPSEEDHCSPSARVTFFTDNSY
c-KIT, sequence (P10721 whole entry): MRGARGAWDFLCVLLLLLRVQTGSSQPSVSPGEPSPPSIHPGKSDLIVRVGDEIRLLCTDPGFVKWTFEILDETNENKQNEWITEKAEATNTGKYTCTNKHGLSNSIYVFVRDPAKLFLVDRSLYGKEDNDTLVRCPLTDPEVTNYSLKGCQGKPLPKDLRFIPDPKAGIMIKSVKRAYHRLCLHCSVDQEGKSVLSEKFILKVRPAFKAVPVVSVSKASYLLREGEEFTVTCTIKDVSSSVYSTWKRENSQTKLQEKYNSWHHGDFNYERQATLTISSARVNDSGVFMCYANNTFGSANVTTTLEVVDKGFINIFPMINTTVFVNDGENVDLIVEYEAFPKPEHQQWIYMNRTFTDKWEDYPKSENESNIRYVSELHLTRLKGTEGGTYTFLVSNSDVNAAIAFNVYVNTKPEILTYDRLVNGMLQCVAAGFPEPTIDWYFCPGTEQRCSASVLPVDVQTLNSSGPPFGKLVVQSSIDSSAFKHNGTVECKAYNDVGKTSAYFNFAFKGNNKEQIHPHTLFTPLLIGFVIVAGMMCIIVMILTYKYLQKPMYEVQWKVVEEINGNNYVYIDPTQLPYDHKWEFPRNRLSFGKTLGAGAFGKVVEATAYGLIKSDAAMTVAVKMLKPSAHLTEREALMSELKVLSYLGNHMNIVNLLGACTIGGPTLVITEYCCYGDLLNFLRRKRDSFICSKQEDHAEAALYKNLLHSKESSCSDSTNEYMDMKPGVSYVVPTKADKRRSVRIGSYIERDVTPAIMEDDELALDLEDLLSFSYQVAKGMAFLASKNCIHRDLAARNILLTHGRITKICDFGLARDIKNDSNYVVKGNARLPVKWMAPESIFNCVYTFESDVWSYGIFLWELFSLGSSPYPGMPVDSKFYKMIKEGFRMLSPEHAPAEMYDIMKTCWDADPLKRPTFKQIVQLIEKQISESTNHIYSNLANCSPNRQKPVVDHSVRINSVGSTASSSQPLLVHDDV
Fibroblast growth factor receptor 1, sequence (P11362 22-822 limits assumed): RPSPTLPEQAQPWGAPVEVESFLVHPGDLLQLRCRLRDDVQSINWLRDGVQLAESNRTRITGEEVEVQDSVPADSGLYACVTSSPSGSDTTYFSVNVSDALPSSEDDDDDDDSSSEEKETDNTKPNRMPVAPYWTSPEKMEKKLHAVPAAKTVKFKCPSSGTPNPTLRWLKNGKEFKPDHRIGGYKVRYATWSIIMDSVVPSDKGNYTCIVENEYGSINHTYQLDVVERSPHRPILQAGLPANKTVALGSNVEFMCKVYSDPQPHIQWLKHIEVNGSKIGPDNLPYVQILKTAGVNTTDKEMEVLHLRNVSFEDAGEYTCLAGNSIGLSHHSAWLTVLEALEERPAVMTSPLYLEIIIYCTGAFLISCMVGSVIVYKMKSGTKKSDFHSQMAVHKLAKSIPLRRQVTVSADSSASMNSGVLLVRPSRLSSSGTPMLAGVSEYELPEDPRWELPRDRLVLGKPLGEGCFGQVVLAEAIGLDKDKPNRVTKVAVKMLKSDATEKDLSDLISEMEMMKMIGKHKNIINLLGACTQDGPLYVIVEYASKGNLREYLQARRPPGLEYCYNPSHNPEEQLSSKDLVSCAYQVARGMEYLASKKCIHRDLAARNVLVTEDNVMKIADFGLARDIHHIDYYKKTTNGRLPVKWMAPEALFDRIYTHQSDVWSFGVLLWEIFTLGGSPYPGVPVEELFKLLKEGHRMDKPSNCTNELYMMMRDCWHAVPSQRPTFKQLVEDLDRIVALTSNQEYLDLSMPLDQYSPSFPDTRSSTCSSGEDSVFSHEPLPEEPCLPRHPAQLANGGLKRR

For `Cc1ccc(C(=O)Nc2ccc(Cl)cc2)cc1C#Cc1cc(-c2cnn(C)c2)cnc1N`, the inhibition in data set [1] amounted to 96.6%; in data set [2], 0%; in data set [3], 69.4%; in data set [4], 31.4%. In addition, at c-KIT, the inhibition at 1 h, 0.1 µM worked out at 100%. The compound further came in with a mean residence time (MRT inf) in data set [5] of 2.3 h.

A word on the inhibition: it is the drop in the measured response relative to a control, in per cent. One may read the MRT inf as the average time that molecules of a dose stay in the body.

For the origin of these results see ChEMBL document CHEMBL4321879, “Novel Class of Colony-Stimulating Factor 1 Receptor Kinase Inhibitors Based on an o-Aminopyridyl Alkynyl Scaffold as Potential Treatment for Inflammatory Disorders” (J Med Chem, 2020).
